From PubChem BioAssay AID652011 (Sanford-Burnham Center for Chemical Genomics, 2013)
pIC50: −log10 of the molar value.

Key:
Assay in all cases: HIF reporter inhibition across pancreatic and renal lines – cell-based, luminescence, MIAPaCa-2, 786-0, panel, SAR follow-up (AID 652011)
[1] = target: Endothelial PAS domain-containing protein 1 (Homo sapiens) (UniProt Q99814); conditions: MIAPaCa-2/PANC HIF reporter, luciferase luminescence, desferoxamine, overnight; HIF2a PANC cells; mean of runs
Procedure, shortened: (§1)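 Probe or stimulus: desferoxamine stimulus; times: overnight seeding and compound exposure, 37 °C, 5% CO2, 10-min detection; signal: One-Glo luciferase luminescence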

[2] = system: HIF1a; conditions: MIAPaCa-2/PANC HIF reporter, luciferase luminescence, desferoxamine, overnight
Procedure, shortened: as §1

[3] = system: HIF2a PANC; conditions: MIAPaCa-2/PANC HIF reporter, luciferase luminescence, desferoxamine, overnight
Procedure, shortened: as §1

[4] = target: Hypoxia-inducible factor 1-alpha (Homo sapiens) (UniProt Q16665); conditions: MIAPaCa-2/PANC HIF reporter, luciferase luminescence, desferoxamine, overnight; HIF1a; mean of runs
Hypoxia-inducible factor 1-alpha (Homo sapiens), sequence (Q16665 whole entry, looked up): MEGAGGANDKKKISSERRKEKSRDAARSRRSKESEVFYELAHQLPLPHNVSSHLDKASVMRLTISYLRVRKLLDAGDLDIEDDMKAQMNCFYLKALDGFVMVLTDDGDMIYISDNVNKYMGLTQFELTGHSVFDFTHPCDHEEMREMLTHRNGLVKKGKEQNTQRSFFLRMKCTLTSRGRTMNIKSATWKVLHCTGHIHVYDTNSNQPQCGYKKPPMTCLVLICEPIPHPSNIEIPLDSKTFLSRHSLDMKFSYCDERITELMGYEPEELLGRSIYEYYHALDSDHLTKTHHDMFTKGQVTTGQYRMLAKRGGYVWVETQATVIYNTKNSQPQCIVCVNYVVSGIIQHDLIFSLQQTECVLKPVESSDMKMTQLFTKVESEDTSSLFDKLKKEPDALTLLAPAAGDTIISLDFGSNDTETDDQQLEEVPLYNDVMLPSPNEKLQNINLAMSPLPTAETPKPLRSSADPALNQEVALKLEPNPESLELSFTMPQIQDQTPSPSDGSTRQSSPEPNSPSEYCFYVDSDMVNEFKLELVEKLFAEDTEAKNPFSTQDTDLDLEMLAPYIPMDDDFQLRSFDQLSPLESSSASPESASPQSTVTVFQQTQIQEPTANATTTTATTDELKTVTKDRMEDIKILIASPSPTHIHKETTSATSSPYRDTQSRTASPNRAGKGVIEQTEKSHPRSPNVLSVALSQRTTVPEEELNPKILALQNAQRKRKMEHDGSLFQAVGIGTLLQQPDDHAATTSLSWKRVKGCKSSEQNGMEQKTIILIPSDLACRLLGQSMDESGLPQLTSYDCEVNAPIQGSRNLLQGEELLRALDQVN
Procedure, shortened: as §1

[5] = run 1, individual run IC50, panel line
[6] = run 2, individual run IC50, panel line

Endothelial PAS domain-containing protein 1 (Homo sapiens), sequence (Q99814 whole entry, looked up, the tested form may be a part): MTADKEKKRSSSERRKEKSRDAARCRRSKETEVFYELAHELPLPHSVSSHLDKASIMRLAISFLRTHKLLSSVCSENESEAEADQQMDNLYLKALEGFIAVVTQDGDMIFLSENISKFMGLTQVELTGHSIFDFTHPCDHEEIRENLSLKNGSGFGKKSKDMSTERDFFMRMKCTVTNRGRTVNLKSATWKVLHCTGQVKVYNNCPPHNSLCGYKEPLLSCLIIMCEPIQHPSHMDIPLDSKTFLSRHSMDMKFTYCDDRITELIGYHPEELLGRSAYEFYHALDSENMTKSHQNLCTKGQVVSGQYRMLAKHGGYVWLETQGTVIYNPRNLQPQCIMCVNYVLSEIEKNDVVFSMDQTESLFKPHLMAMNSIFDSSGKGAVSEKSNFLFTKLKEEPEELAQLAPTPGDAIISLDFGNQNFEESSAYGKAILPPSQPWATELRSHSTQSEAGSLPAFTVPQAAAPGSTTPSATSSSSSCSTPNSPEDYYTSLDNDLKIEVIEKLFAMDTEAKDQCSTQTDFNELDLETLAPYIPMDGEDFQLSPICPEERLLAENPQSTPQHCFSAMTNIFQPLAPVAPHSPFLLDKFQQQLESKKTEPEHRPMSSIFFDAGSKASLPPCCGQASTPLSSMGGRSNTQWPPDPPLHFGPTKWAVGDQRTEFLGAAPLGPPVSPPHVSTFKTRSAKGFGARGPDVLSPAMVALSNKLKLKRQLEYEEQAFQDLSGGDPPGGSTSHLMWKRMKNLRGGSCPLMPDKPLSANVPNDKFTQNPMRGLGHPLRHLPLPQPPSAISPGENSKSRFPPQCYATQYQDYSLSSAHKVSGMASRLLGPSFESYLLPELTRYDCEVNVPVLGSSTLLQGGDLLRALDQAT

Row | pIC50 [1] | pIC50 [2, 5] | pIC50 [2, 6] | pIC50 [3, 5] | pIC50 [3, 6] | pIC50 [4] | SMILES
1 | > 6.72 | > 6.72 | > 6.72 | > 6.72 | > 6.72 | > 6.72 | CC(C)(C)c1ccc(-c2noc(CCC(=O)O)n2)cc1
2 | > 6.72 | < 4.00 | > 6.72 | > 6.72 | > 6.72 | 4.30 | CC(C)(C)c1ccc(-c2noc(CCC(=O)NC3CCCC3)n2)cc1
3 | > 6.72 | < 4.00 | 4.42 | > 6.72 | > 6.72 | 4.42 | CC(C)(C)c1ccc(-c2noc(CCC(=O)NC3CCCCC3)n2)cc1

More lines, now with the values behind:

Row | SMILES | pIC50 [1] | pIC50 [2, 5] | pIC50 [2, 6] | pIC50 [3, 5] | pIC50 [3, 6] | pIC50 [4]
4 | COc1cccc(NC(=O)CCc2nc(-c3ccc(C(C)(C)C)cc3)no2)c1 | > 6.72 | > 6.72 | 6.64 | > 6.72 | > 6.72 | 6.64
5 | CC(C)(C)c1ccc(-c2noc(CCC(=O)Nc3cccc([N+](=O)[O-])c3)n2)cc1 | > 6.72 | 5.01 | 5.17 | > 6.72 | > 6.72 | 5.08
6 | COC(=O)CCc1nc(-c2ccc(C(C)(C)C)cc2)no1 | > 6.72 | > 6.00 | > 6.72 | > 6.72 | > 6.72 | > 6.72
7 | CCOc1ccccc1NC(=O)CCc1nc(-c2ccc(C(C)(C)C)cc2)no1 | > 6.72 | < 4.00 | 6.01 | > 6.72 | > 6.72 | 6.01
8 | CCOc1ccc(-c2noc(CCC(=O)O)n2)cc1 | 5.23 | 5.93 | 5.82 | 5.35 | 5.14 | 5.87
9 | CC(C)(C)c1ccc(-c2noc(CCC(=O)Nc3cccnc3)n2)cc1 | > 6.72 | 4.42 | 4.54 | > 6.72 | > 6.72 | 4.48
10 | COc1ccccc1NC(=O)CCc1nc(-c2ccc(C(C)(C)C)cc2)no1 | > 6.72 | < 4.00 | 6.19 | > 6.72 | > 6.72 | 6.19
